What was measured:
SF-539 = assay: Growth inhibitory activity was determined against SF-539 cancer cell line of CNS cancer; type: functional; settings: Homo sapiens
Method in brief: (§1)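 NCI 60 human tumour cell line screen run at the National Cancer Institute. Cell growth and viability read with the protein stain sulforhodamine B, which binds basic amino acids of cells left attached after washing. […] MG MID is the mean GI50 calculated over all panels.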

T47D = assay: Growth inhibitory activity was determined against T-47D cancer cell line of Breast cancer; type: functional, Homo sapiens; settings: Homo sapiens, T47D; method in brief: as §1
OVCAR-8 = assay: Growth inhibitory activity was determined against OVCAR-8 cancer cell line of Ovarian cancer; type: functional; settings: Homo sapiens; method in brief: as §1
BT-549 (Homo sapiens) = assay: Growth inhibitory activity was determined against BT-549 cancer cell line of Breast cancer; settings: Homo sapiens, BT-549
[1] = biological target: Receptor-type tyrosine-protein phosphatase C, CD45 (Homo sapiens) (UniProt P08575); assay: Inhibitory activity tested against human CD45 receptor-type tyrosine-protein phosphatase C
NCI/ADR-RES = assay: Growth inhibitory activity was determined against NCI/ADR-RES cancer cell line of Breast cancer; type: functional, Homo sapiens; settings: Homo sapiens, NCI/ADR-RES; method in brief: as §1
786-0 [2] = assay: Growth inhibitory activity was determined against 786-0 cancer cell line of renal cancer; type: functional; settings: Homo sapiens; method in brief: as §1
SK-MEL-5 = assay: Growth inhibitory activity was determined against SK-MEL-5 cancer cell line of melanoma; type: functional, Homo sapiens; settings: Homo sapiens, SK-MEL-5; method in brief: as §1
UO-31 [3] = assay: Growth inhibitory activity was determined against UO-31 cancer cell line of renal cancer; type: functional; settings: Homo sapiens; method in brief: as §1
HCC 2998 = assay: Growth inhibitory activity was determined against HCC2998 cancer cell line colon cancer; type: functional, Homo sapiens; settings: Homo sapiens, HCC 2998; method in brief: as §1
[4] = biological target: T1, M-phase inducer phosphatase 1 (Homo sapiens) (UniProt P30304); assay: (§2) Inhibitory activity tested against cell division cycle 25A (assay using p-nitro phenyl phosphate (pNPP) as substrate)
T1 sequence (whole entry): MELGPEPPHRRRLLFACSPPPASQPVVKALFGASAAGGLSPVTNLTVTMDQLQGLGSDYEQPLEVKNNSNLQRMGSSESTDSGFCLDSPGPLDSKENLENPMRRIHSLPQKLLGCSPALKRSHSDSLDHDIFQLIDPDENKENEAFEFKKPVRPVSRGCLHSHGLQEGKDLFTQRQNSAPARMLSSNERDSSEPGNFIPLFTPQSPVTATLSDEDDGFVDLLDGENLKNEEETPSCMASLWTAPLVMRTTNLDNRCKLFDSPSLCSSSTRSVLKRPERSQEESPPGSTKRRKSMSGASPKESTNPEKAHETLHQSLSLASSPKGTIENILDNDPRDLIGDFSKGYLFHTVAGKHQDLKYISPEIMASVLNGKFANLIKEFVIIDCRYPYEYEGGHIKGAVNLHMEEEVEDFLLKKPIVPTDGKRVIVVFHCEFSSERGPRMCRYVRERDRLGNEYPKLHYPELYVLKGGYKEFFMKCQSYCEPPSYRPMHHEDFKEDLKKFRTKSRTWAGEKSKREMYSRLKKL

NCI-H23 = assay: Growth inhibitory activity was determined against NCI-H23 cancer cell line of non-small cell lung cancer; type: functional, Homo sapiens; settings: Homo sapiens, NCI-H23; method in brief: as §1
OVCAR-3 = assay: Growth inhibitory activity was determined against OVCAR-3 cancer cell line of Ovarian cancer; type: functional; settings: Homo sapiens; method in brief: as §1
PC-3 = assay: Growth inhibitory activity was determined against PC-3 cancer cell line of Prostate cancer; type: functional; settings: Homo sapiens; method in brief: as §1
U-251 = assay: Growth inhibitory activity was determined against U-251 cancer cell line of CNS cancer; type: functional; settings: Homo sapiens; method in brief: as §1
COLO 205 = assay: Growth inhibitory activity was determined against COLO 205 cancer cell line colon cancer; type: functional, Homo sapiens; settings: Homo sapiens, COLO 205; method in brief: as §1
[5] = biological target: T1, M-phase inducer phosphatase 1 (Homo sapiens); assay: (§3) Inhibitory activity tested against cell division cycle 25A (assay using fluorescein diphosphate (FDP) as substrate); settings: for inhibition: concentration not given here
Method in brief: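 Recombinant human GST-Cdc25A fusion protein, each batch calibrated so that FDP was dephosphorylated linearly over 20 min. Fluorescein diphosphate was the substrate. Reactions ran 15 min at 25 °C in the dark and were stopped with sodium orthovanadate. Fluorescein monophosphate was read at 485 nm excitation and 530 nm emission. IC50 came from at least two independent runs, each in triplicate.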

HT-29 [6] = assay: Growth inhibitory activity was determined against HT-29 cancer cell line colon cancer; type: functional, Homo sapiens; settings: Homo sapiens, HT-29; method in brief: as §1
SN12C [7] = assay: Growth inhibitory activity was determined against SN12C cancer cell line of renal cancer; type: functional; settings: Homo sapiens; method in brief: as §1
A549 = assay: Growth inhibitory activity was determined against A549/ATCC cancer cell line of non-small cell lung cancer; type: functional, Homo sapiens; settings: Homo sapiens, A549; method in brief: as §1
LOX IMVI = assay: Growth inhibitory activity was determined against LOX IMVI cancer cell line of melanoma; type: functional, Homo sapiens; settings: Homo sapiens, LOX IMVI; method in brief: as §1
[8] = biological target: T2, Receptor-type tyrosine-protein phosphatase C (Homo sapiens, UniProt P08575); assay: Inhibitory activity tested against Human CD45 Phosphatase (assay using p-nitrophenyl phosphate (pNPP) as substrate)
T2 sequence (P08575 whole entry): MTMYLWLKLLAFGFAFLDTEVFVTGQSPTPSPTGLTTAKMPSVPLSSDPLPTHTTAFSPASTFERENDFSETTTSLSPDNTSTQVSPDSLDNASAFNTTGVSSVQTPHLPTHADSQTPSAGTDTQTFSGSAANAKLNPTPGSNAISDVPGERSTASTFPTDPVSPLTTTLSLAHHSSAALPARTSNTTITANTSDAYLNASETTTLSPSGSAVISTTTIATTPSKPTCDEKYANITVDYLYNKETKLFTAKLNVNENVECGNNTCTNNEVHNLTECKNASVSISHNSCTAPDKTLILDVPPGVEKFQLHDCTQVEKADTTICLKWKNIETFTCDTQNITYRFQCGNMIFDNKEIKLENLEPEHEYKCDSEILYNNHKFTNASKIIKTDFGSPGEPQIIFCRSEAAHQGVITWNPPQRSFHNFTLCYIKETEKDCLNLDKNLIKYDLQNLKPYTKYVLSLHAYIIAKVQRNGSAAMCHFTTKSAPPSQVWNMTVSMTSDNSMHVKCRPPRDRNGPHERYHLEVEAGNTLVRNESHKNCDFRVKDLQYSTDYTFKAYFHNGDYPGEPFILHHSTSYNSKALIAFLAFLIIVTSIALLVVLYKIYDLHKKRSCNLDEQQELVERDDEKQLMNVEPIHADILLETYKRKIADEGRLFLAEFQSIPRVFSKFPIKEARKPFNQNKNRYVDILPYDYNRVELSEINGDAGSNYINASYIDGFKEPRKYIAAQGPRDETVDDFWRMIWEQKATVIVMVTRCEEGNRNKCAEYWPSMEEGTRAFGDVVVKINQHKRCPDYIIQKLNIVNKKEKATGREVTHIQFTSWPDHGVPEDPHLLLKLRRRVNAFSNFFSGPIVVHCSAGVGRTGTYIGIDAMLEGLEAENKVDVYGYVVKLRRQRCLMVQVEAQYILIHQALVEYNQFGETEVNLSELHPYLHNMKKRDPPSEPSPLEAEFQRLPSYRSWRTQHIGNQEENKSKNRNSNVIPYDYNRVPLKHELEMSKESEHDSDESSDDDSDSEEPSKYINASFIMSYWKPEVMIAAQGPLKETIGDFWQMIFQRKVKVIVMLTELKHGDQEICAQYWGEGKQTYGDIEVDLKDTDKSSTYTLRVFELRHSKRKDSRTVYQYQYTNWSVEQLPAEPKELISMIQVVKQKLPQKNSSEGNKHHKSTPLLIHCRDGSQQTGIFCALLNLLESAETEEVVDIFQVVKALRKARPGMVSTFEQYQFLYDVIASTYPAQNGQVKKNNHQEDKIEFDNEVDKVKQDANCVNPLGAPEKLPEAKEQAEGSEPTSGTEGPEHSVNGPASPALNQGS

[9] = biological target: T3, M-phase inducer phosphatase 1 (Homo sapiens, UniProt P30304); assay: as §3
T3 sequence (P30304 whole entry): T1 sequence (whole entry)
Method in brief: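 Recombinant human GST-Cdc25A fusion protein, each batch calibrated so that FDP was dephosphorylated linearly over 20 min. Fluorescein diphosphate was the substrate. Reactions ran 15 min at 25 °C in the dark and were stopped with sodium orthovanadate. IC50 came from at least two independent runs, each in triplicate.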

[10] = biological target: T3, M-phase inducer phosphatase 1; assay: as §2
UO-31 [11] = assay: Growth inhibitory activity was determined against UO-31 cancer cell line of Renal cancer; type: functional; settings: Homo sapiens; method in brief: as §1
SN12C [12] = assay: Growth inhibitory activity was determined against SN12C cancer cell line of Renal cancer; type: functional; settings: Homo sapiens; method in brief: as §1
SF-268 = assay: Growth inhibitory activity was determined against SF-268 cancer cell line of CNS cancer; type: functional; settings: Homo sapiens; method in brief: as §1
786-0 [13] = assay: Growth inhibitory activity was determined against 786-0 cancer cell line of Renal cancer; type: functional; settings: Homo sapiens; method in brief: as §1
NCI-H522 = assay: Growth inhibitory activity was determined against NCI-H522 cancer cell line of non-small cell lung cancer; type: functional; settings: Homo sapiens; method in brief: as §1
HT-29 [14] = assay: Inhibition of colon cancer in HT-29 cancer cell lines; type: functional; settings: Homo sapiens
Method in brief: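 Soft agar clonogenic assay of anchorage-independent growth, using HT-29 colon and A549 lung adenocarcinoma cells. The value is the compound concentration that cut colony number to 50% of control.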

Row | SMILES | GI50 (SF-539) [µM] | GI50 (T47D) [µM] | GI50 (OVCAR-8) [µM] | GI50 (BT-549 (Homo sapiens)) [µM] | GI50 (NCI/ADR-RES) [µM] | GI50 (SK-MEL-5) [µM] | GI50 (HCC 2998) [µM] | GI50 (NCI-H23) [µM] | GI50 (OVCAR-3) [µM] | GI50 (PC-3) [µM] | GI50 (U-251) [µM] | GI50 (COLO 205) [µM] | GI50 (HT-29 [6]) [µM] | GI50 (A549) [µM] | GI50 (LOX IMVI) [µM] | inhibition [5] [%] | GI50 (SF-268) [µM] | GI50 (NCI-H522) [µM] | also measured
1 | C=C(CCCCC#N)[C@H]1CC[C@]2(C)[C@@H]([C@H](C)CCCC(C)C)CC[C@H]2[C@@H]1CC(=O)O | 4.5 | 8.39 | 4.78 | 5.62 | 5.66 | 5.98 | 6.33 | 5.12 | 6.64 | 7.36 | 6.49 | 5.1 | 7.77 | 5.21 | 4.92 |  |  |  | IC50 [1]: 12.2 µM; GI50 (786-0 [2]): 11.5 µM; GI50 (UO-31 [3]): 9.41 µM; IC50 [4]: 8.3 µM; IC50 [5]: 2200 nM; GI50 (SN12C [7]): 6.9 µM
2 | CC(C)CCC[C@@H](C)[C@H]1CC[C@H]2[C@@H]3CC[C@H]4CC(NCCCC(=O)O)CC[C@]4(C)[C@H]3CC[C@]12C (stereo not given in full) |  |  |  |  |  |  |  |  |  |  |  |  |  |  |  | 16 |  |  | 
3 | CC(C)CCC[C@@H](C)[C@H]1CC[C@H]2[C@@H]3CC[C@H]4C[C@@H](OC(=O)Nc5ccccc5)CC[C@]4(C)[C@H]3CC[C@]12C |  |  |  |  |  |  |  |  |  |  |  |  |  |  |  | 18 |  |  | 
4 | CC(C)CCC[C@@H](C)[C@H]1CC[C@H]2[C@@H]3CC[C@H]4C[C@@H](OC(=S)S)CC[C@]4(C)[C@H]3CC[C@]12C |  |  |  |  |  |  |  |  |  |  |  |  |  |  |  |  |  |  | IC50 [8]: > 100 µM; IC50 [9]: 1100 nM; IC50 [10]: 11.7 µM
5 | CC(C)CCCC(C)[C@H]1CC[C@H]2[C@H](CC(=O)O)[C@@H](C(C)CCCCC#N)CC[C@]12C (stereo in doubt; 21) | 10.8 | 6.69 | 4.88 | 5.16 | 5.34 | 7.04 | 5.36 | 5.27 | 5.25 | 7.15 |  | 5.29 | 4.69 | 5.09 | 4.86 |  | > 25 | > 25 | GI50 (UO-31 [11]): 9.97 µM; GI50 (SN12C [12]): 6.05 µM; GI50 (786-0 [13]): 8.45 µM; IC50 [9]: 2200 nM
6 | CC(C)CCC[C@@H](C)[C@H]1CC[C@H]2[C@@H]3CC(=O)O[C@](C)(CCCCC#N)[C@H]3CC[C@]12C | 5.17 | 4.92 | 5.19 | 5.89 |  | 5.1 | 4.71 | 5.63 | 4.73 | 5.51 | 5.04 | 4.75 |  | 5.51 | 5.35 |  | > 25 | > 25 | GI50 (UO-31 [11]): 0.47 µM; GI50 (HT-29 [14]): 4.05 µM; GI50 (SN12C [12]): 4.38 µM; GI50 (786-0 [13]): 4.3 µM
7 | CC(C)CCC[C@@H](C)[C@H]1CC[C@H]2[C@@H]3CC(=O)N4C(=O)C=CCC[C@]4(C)[C@H]3CC[C@]12C | 4.46 | 4.09 | 1.97 | 5.07 | 6.05 | 4.37 |  | 4.85 | 4 | 4.22 | 3.46 | 4.76 | 2.63 | 4.27 | 0.84 |  | > 25 | 6.1 | GI50 (786-0 [2]): 1.44 µM; GI50 (UO-31 [3]): 2.95 µM; GI50 (SN12C [7]): 3.46 µM
8 | CC(C)CCC[C@@H](C)[C@H]1CC[C@H]2[C@@H]3CC[C@H]4C[C@@H](O/C(S)=N\c5cccc6ccccc56)CC[C@]4(C)[C@H]3CC[C@]12C |  |  |  |  |  |  |  |  |  |  |  |  |  |  |  | 19 |  |  | 
